Screens (PubChem)
A selection: hits, their analogues and other compounds. The true share with any hit is near 1.4%.
TAG inh = triacylglycerol accumulation inhibition; H9c2 cells, Nile Red lipid (TAG) fluorescence; cells loaded with 200 µM oleic acid; inhibition, % at 12.5 µM; hit rate 0.66% among 230,000; AID 651582;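 active means pattern-corrected inhibition of lipid staining of at least 50% with the nuclear-stain viability signal not falling by more than 50%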;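 further: 0% = DMSO wells and 100% = triacsin C control wells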
Cardio protect = protects H9c2 cardiomyocytes from peroxide injury | H2O2 injury protection, ATPLite, 2 h | AID 588492 | protection from H2O2 cell death, % at 20 µM | hit rate 0.63% among 360,000;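 active means compounds giving at least 50% protection of heart cells from peroxide-induced death in the single-dose screen, raw or plate-pattern-corrected value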;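 further: 0% = DMSO wells with peroxide and 100% = DMSO wells without peroxide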
DAGLB inh = blocks human DAGLB lipase activity; Q8NCG7; HEK293T DAGLB membrane lysate, EnzChek fluorogenic substrate; inhibition, % at 5.17 µM; hit rate 0.059% among 340,000; in the data active means inhibition above about 34%;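 further: 0% = enzyme with vehicle and 100% = wells lacking enzyme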
MT1-MMP act inh = blocks activation of human MT1-MMP | GFP/RFP ratio change, % at 20 µM | HT1080 RFP-PRO-GFP cells, GFP/RFP ratio fluorescence, overnight; percent of plate control window, DMSO zero | AID 651647 | hit rate 0.061% among 360,000 | P50281;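 active means GFP/RFP ratio change of at least 30% with cell ATP level not reduced by more than half and red fluorescence within 50% of control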
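Assay system: HT1080 cells carrying an RFP-PRO-GFP reporter | Dosing: Single dose of 20 µM compound, 1% DMSO final | Incubation: Cells overnight before dosing, compound overnight, 37 °C, 5% CO2 | Evaluation: GFP/RFP fluorescence ratio | Control set: DMSO and RFP-L50D-GFP cell wells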
Tn7 DDE FP = inhibitors of Tn7 peptide binding to human fibrin DD(E). P02675. FP displacement of FITC-Tn7 peptide from fibrin DD(E); 0% = median of compound wells per plate. inhibition, % at 8.3 µM. hit rate 0.13% among 370,000. AID 720508;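 active means inhibition above the mean of compounds falling within the control limits plus 3 SD of them, cut at about 14% in these data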;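 further: 0% = plate median of compound wells and 100% = 10 µM Aha-Tn7 peptide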
Target sequence (P02675 whole entry, looked up): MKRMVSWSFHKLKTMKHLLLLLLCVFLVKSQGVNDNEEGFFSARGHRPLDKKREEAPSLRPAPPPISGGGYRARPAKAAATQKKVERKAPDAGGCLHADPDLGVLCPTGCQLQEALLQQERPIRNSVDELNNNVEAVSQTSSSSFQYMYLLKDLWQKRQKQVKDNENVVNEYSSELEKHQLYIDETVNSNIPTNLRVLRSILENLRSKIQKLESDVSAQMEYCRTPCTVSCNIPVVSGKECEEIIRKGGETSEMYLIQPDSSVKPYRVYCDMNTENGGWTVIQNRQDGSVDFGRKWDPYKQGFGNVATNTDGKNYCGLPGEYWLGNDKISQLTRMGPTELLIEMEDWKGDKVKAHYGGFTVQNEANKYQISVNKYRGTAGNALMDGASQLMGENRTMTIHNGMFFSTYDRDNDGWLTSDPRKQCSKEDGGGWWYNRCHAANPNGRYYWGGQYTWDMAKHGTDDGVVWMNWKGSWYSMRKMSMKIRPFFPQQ
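Also added: labelled Tn7 tracer, 0.1 µM; Assay system: human fibrin DD(E) protein; Amount: 2 µM fibrin DD(E); Schedule: 10 min compound pre-incubation, 3 h probe incubation at room temperature; Repeats: one replicate per compound; Read-out basis: percent inhibition; Measured by: fluorescence polarization of the labelled Tn7 tracer.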
DDE Tn6 FP inh = disrupts Tn6 cyclic peptide binding to fibrin D-Dimer-E complex | P02675 | hit rate 0.21% among 370,000 | Fibrin DD(E) TRITC-Tn6 fluorescence polarization displacement | inhibition, % at 8.3 µM;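 active means inhibition above a per-campaign cutoff: mean of compounds within control limits plus 3 SD, cut at about 15% in these data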;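 further: 0% = median of all compound wells on the plate and 100% = blocking peptide control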
H9c2 TAG conf = triacylglycerol accumulation inhibition, confirmation | shares compounds with TAG inh | H9c2 lipid accumulation, Nile Red fluorescence; cells loaded with 200 µM oleic acid | inhibition, % at 12.5 µM | hit rate 71% among 990 | AID 651629;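 active means mean inhibition across replicates of 40% or more; inactive means mean inhibition below 40%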;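 further: plate controls were DMSO only wells for no effect and Triacsin C treated wells for full effect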
* marks the source's active call; other numbers are inactive results.

Results for CCOc1ccc(Cc2nnc(SCC(=O)Nc3ccccc3)n(N)c2=O)cc1 ?
TAG inh: 50*; Cardio protect: -1; DAGLB inh: 3; MT1-MMP act inh: 6; Tn7 DDE FP: -7; DDE Tn6 FP inh: 0; H9c2 TAG conf: 68*

What do the screens show for `O=S1(=O)c2ccc(N3CCSCC3)cc2Oc2ccccc2CN1Cc1cn(Cc2cccc(F)c2)nn1`?
Tn7 DDE FP: -1; DDE Tn6 FP inh: 1

Results for O=C(N/N=C/c1cccnc1)c1cc2ccccc2o1 ?
Cardio protect: 2; DAGLB inh: 0; MT1-MMP act inh: -3; Tn7 DDE FP: 0; DDE Tn6 FP inh: 1

Results for O=C(Nc1ccccc1C(F)(F)F)OCCCN1CCC2(CCC(c3ccccc3)CC2)C1=O (centres undefined) ?
Tn7 DDE FP: 5; DDE Tn6 FP inh: -3

What do the screens show for `NC(Cc1ccc(Cl)cc1)c1csc(NC(=O)NCCc2ccccc2)n1` (centres undefined)?
TAG inh: 74*; Cardio protect: -9; MT1-MMP act inh: -5; Tn7 DDE FP: -3; DDE Tn6 FP inh: -3; H9c2 TAG conf: 42*

What do the screens show for `COc1cccc(Nc2nc(C(N)Cc3ccc(C(F)(F)F)cc3)cs2)n1` (centres undefined)?
TAG inh: 72*; Cardio protect: -12; MT1-MMP act inh: -4; Tn7 DDE FP: -7; DDE Tn6 FP inh: 3; H9c2 TAG conf: 37

What do the screens show for `Fc1cccc(Cl)c1CN1CCN(c2ncc(Cc3ccccc3)cn2)CC1`?
Tn7 DDE FP: 2; DDE Tn6 FP inh: 1

Results for c1ccc(C2=NN(c3ccccc3)CC2)cc1 ?
TAG inh: -6; Cardio protect: -8; DAGLB inh: -1; MT1-MMP act inh: 7; Tn7 DDE FP: 0; DDE Tn6 FP inh: -2

Results for CC(=O)c1ccc(NC(=O)c2ccc(S(=O)(=O)N3CCCC3)cc2)cc1 ?
Cardio protect: 6; DAGLB inh: 0; MT1-MMP act inh: 3; Tn7 DDE FP: -5; DDE Tn6 FP inh: -3

What do the screens show for `O=C(Nc1c(-c2ccc(F)cc2)nc2ncccn12)c1ccc(F)cc1`?
Tn7 DDE FP: 2; DDE Tn6 FP inh: -12

Results for COc1ccc(NC(=O)C2(C)Cc3c(-c4ccc(NC(C)=O)cc4)ccnc3O2)cn1 (centres undefined) ?
TAG inh: 11; Cardio protect: 9; MT1-MMP act inh: -4; Tn7 DDE FP: 6; DDE Tn6 FP inh: -8

What do the screens show for `CCCCCc1cc(=O)oc2c(C(CCN3CCCC3)c3cc(OC)c(OC)c(OC)c3)c(OC)cc(OC)c12` (centres undefined)?
TAG inh: 94*; Cardio protect: -16; DAGLB inh: 1; MT1-MMP act inh: 2; Tn7 DDE FP: 0; DDE Tn6 FP inh: -8; H9c2 TAG conf: 77*

Results for CNC(=O)c1ccc(-c2sc3nc(N4CCOCC4)c4c(c3c2N)CC(C)(C)OC4)o1 ?
TAG inh: 52*; Cardio protect: 97*; DAGLB inh: -1; MT1-MMP act inh: 16; Tn7 DDE FP: 2; DDE Tn6 FP inh: -2; H9c2 TAG conf: 67*

Results for Cc1ccc(NC(=S)NNC(=O)CSc2nc3ccccc3c(=O)n2-c2ccc(Cl)cc2)cc1 ?
Tn7 DDE FP: 0; DDE Tn6 FP inh: -1

What do the screens show for `O=C1N[C@@H](Cc2ccccc2)COC(=O)[C@@H](Cc2ccc(F)cc2)CC/C=C/C[C@@H]1CC(=O)N(CCO)Cc1ccccc1`?
TAG inh: 55*; Cardio protect: 4; DAGLB inh: -6; Tn7 DDE FP: 4; DDE Tn6 FP inh: 6; H9c2 TAG conf: 44*

What do the screens show for `O=C(Nc1nc2c(F)cc(F)cc2s1)c1ccc([N+](=O)[O-])o1`?
TAG inh: 15; Cardio protect: -18; DAGLB inh: 4; MT1-MMP act inh: -10; Tn7 DDE FP: -1; DDE Tn6 FP inh: 7

Results for Nc1c(Cl)cc(-c2csc(N3CCCC3c3nc4cc(Cl)c(N5CCCCC5)cc4n3CCCO)n2)cc1Cl (centres undefined) ?
TAG inh: 93*; Cardio protect: 2; DAGLB inh: 2; MT1-MMP act inh: -1; Tn7 DDE FP: 0; DDE Tn6 FP inh: -3; H9c2 TAG conf: 128*

Results for COc1cc(NC(=O)c2cc(-c3ccccc3)nc3c2cnn3C(C)C)cc(OC)c1OC ?
TAG inh: 31; Cardio protect: 6; DAGLB inh: -5; MT1-MMP act inh: -1

Results for Cc1cc(C(=O)N/N=C/c2c(C)nn(-c3ccccc3)c2C)n[nH]1 ?
TAG inh: -13; Cardio protect: 18; DAGLB inh: 2; MT1-MMP act inh: 5; Tn7 DDE FP: -1; DDE Tn6 FP inh: -7

What do the screens show for `COc1ccccc1CNC(=O)Nc1nc(C(N)CCc2ccccc2)cs1` (centres undefined)?
TAG inh: 57*; Cardio protect: -9; MT1-MMP act inh: 1; Tn7 DDE FP: -2; DDE Tn6 FP inh: 5; H9c2 TAG conf: 35

Results for COc1ccc(C2NCCc3c2[nH]c2ccccc32)cc1CSc1nc2ccccc2s1 (centres undefined) ?
TAG inh: 57*; Cardio protect: -20; DAGLB inh: 1; MT1-MMP act inh: -8; Tn7 DDE FP: -1; DDE Tn6 FP inh: -4; H9c2 TAG conf: 51*

Results for COC(=O)c1cc(NC(=O)c2c(Cl)nc3sccn23)cc(C(=O)OC)c1 ?
TAG inh: 70*; Cardio protect: -12; DAGLB inh: 0; MT1-MMP act inh: 3; Tn7 DDE FP: 3; DDE Tn6 FP inh: 2; H9c2 TAG conf: 87*

Results for C/C=C/C(=O)N1CCC(C(=O)NC2CCCc3ccccc32)CC1 (centres undefined) ?
Tn7 DDE FP: -1; DDE Tn6 FP inh: 7

How did COC(=O)[C@]1(CC(C)C)N[C@H](c2ccc(-c3ccc(F)cc3)cc2)[C@@H]2C(=O)N(C)C(=O)[C@@H]21 do in these assays?
TAG inh: 56*; Cardio protect: 2; DAGLB inh: -1; MT1-MMP act inh: 0; Tn7 DDE FP: 10; DDE Tn6 FP inh: -2; H9c2 TAG conf: 43*

How did COc1cc(NC(=O)COC(=O)CCc2nc3ccccc3c(=O)[nH]2)cc(OC)c1 do in these assays?
TAG inh: -8; Cardio protect: 15; DAGLB inh: 1; MT1-MMP act inh: -2; Tn7 DDE FP: -4; DDE Tn6 FP inh: -3

What do the screens show for `O=C(Nc1cccc(C(F)(F)F)c1)OC1CCC12CCC(c1ccccc1)CC2` (centres undefined)?
Tn7 DDE FP: -11; DDE Tn6 FP inh: -4

What do the screens show for `Brc1ccc(C2=Nn3c(nnc3-c3n[nH]c4c3CCC4)SC2)cc1`?
TAG inh: 81*; Cardio protect: 6; DAGLB inh: 2; MT1-MMP act inh: 18; Tn7 DDE FP: 0; DDE Tn6 FP inh: -3; H9c2 TAG conf: 85*
